Key:
Assay type in all cases: cell-based
Adenosine receptor A3 = molecular target: T1, Adenosine receptor A3 (Homo sapiens, UniProt P0DMS8); assay: Displacement of [125I]AB-MECA from human adenosine A3 receptor transfected in CHO cells
T1 sequence (P0DMS8 whole entry): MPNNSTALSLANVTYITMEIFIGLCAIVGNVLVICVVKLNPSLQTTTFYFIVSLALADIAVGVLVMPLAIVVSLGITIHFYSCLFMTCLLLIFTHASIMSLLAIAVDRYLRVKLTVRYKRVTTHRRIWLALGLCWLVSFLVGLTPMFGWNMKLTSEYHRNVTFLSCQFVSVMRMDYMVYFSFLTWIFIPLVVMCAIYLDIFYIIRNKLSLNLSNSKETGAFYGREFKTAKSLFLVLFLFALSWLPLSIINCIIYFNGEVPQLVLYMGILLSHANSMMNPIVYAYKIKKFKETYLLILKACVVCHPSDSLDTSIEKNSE

Adenosine receptor A2a [1] = molecular target: T2, Adenosine receptor A2a (Homo sapiens, UniProt P29274); assay: Inhibition of [3H]CGS-21680 binding to human adenosine A2A receptor transfected in HEK293 cells at 10 uM
[2] = molecular target: T3, Adenosine receptor A1 (Homo sapiens) (UniProt P30542); assay: Inhibition of [3H]R-PIA binding to human adenosine A1 receptor transfected in CHO cells at 10 uM
T3 sequence (whole entry): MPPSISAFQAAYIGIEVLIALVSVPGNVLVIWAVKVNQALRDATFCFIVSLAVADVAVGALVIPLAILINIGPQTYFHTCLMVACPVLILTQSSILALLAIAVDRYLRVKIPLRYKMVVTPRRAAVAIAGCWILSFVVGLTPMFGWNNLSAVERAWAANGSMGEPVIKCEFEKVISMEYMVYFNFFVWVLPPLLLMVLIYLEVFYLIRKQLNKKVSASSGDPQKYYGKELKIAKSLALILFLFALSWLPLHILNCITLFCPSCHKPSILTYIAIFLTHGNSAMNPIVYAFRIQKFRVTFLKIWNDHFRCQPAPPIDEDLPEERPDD

Adenosine receptor A1 = molecular target: T4, Adenosine receptor A1 (Homo sapiens, UniProt P30542); assay: Displacement of [3H]R-PIA from human adenosine A1 receptor transfected in CHO cells
T4 sequence (P30542 whole entry): T3 sequence (whole entry)
Method in brief: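 Membranes (40 µg/tube) from CHO cells stably expressing human A1 receptor were incubated with 2 nM [3H]R-PIA at 25 °C for 60 min in 50 mM Tris·HCl pH 7.4 containing 10 mM MgCl2. Nonspecific binding defined with 10 µM CPA. Terminated by filtration through GF/B filters.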

Adenosine receptor A2a [3] = molecular target: T2, Adenosine receptor A2a; assay: Displacement of [3H]CGS-21680 from human adenosine A2A receptor transfected in HEK293 cells
Method in brief: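 Membranes (20 µg/tube) from HEK-293 cells stably expressing human A2A receptor, incubated with 15 nM [3H]CGS21680 at 25 °C for 60 min in 50 mM Tris·HCl pH 7.4 with 10 mM MgCl2. Nonspecific binding defined with 10 µM NECA. Terminated by filtration through GF/B filters.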

T2 sequence (P29274 whole entry): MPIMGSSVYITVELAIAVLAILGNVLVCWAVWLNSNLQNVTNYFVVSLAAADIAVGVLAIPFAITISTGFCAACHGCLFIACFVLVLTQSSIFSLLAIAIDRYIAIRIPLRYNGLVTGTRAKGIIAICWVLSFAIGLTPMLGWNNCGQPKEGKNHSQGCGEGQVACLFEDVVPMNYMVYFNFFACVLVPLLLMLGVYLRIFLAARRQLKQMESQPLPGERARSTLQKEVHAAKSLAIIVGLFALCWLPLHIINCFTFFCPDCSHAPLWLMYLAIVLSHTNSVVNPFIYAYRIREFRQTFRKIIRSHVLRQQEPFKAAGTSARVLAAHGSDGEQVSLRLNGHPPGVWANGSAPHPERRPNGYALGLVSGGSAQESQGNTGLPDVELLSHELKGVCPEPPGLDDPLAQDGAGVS

`CC(C)CCNC(=O)[C@H]1S[C@@H](n2cnc3c(NCc4cccc(I)c4)nc(Cl)nc32)[C@H](O)[C@@H]1O` gave a Ki (Adenosine receptor A3) of 0.0419 µM, an inhibition (Adenosine receptor A2a [1]) of 31% and an inhibition [2] of 31%.

Compound `CNc1nc(Cl)nc2c1ncn2[C@@H]1S[C@H](C(=O)NCCC(C)C)[C@@H](O)[C@H]1O` has a Ki (Adenosine receptor A3) of 0.00163 µM, an inhibition (Adenosine receptor A2a [1]) of 14% and a Ki (Adenosine receptor A1) of 4.07 µM.

With `CNc1nc(Cl)nc2c1ncn2[C@@H]1S[C@H](C(=O)N(C)C)[C@@H](O)[C@H]1O` the Ki (Adenosine receptor A3) was 1.5 µM, the inhibition (Adenosine receptor A2a [1]) was 12% and the inhibition [2] was 10%.

With `CNc1nc(Cl)nc2c1ncn2[C@@H]1S[C@H](C(=O)N2CCOCC2)[C@@H](O)[C@H]1O` the Ki (Adenosine receptor A3) was 3.87 µM, the inhibition (Adenosine receptor A2a [1]) was 24% and the inhibition [2] was 4%.

`CNC(=O)[C@H]1S[C@@H](n2cnc3c(NC)nc(Cl)nc32)[C@H](O)[C@@H]1O` showed an inhibition (Adenosine receptor A2a [1]) of 20%.

`CNc1nc(Cl)nc2c1ncn2[C@@H]1S[C@H](C(=O)NCCc2cccc(F)c2)[C@@H](O)[C@H]1O` gave a Ki (Adenosine receptor A3) of 0.0856 µM, an inhibition (Adenosine receptor A2a [1]) of 30% and an inhibition [2] of 15%.

Compound `O=C([C@H]1S[C@@H](n2cnc3c(NCc4cccc(I)c4)nc(Cl)nc32)[C@H](O)[C@@H]1O)N1CCC(Cc2ccccc2)CC1` has a Ki (Adenosine receptor A3) of 0.878 µM, an inhibition (Adenosine receptor A2a [1]) of 17% and an inhibition [2] of 38%.

With `O=C(NCCC(c1ccccc1)c1ccccc1)[C@H]1S[C@@H](n2cnc3c(NCc4cccc(I)c4)nc(Cl)nc32)[C@H](O)[C@@H]1O` the Ki (Adenosine receptor A3) was 0.343 µM, the inhibition (Adenosine receptor A2a [1]) was 3% and the inhibition [2] was 5%.

With `CNc1nc(Cl)nc2c1ncn2[C@@H]1S[C@H](C(=O)NC2CC2)[C@@H](O)[C@H]1O` the Ki (Adenosine receptor A2a [3]) was 2.77 µM, the Ki (Adenosine receptor A3) was 0.00282 µM and the Ki (Adenosine receptor A1) was 0.0478 µM.

In the case of `CNc1nc(Cl)nc2c1ncn2[C@@H]1S[C@H](C(=O)NCCC(c2ccccc2)c2ccccc2)[C@@H](O)[C@H]1O`, the Ki (Adenosine receptor A3) is reported as 0.415 µM, the inhibition (Adenosine receptor A2a [1]) is reported as 15% and the inhibition [2] is reported as 20%.

With `CCNC(=O)[C@H]1S[C@@H](n2cnc3c(NCc4cccc(I)c4)nc(Cl)nc32)[C@H](O)[C@@H]1O` the Ki (Adenosine receptor A2a [3]) was 0.292 µM, the Ki (Adenosine receptor A3) was 0.00089 µM and the Ki (Adenosine receptor A1) was 0.144 µM.

Compound `Cc1ccccc1CNc1nc(Cl)nc2c1ncn2[C@@H]1S[C@H](C(=O)N2CCC(Cc3ccccc3)CC2)[C@@H](O)[C@H]1O` has a Ki (Adenosine receptor A3) of 49.2 µM, an inhibition (Adenosine receptor A2a [1]) of 15% and an inhibition [2] of 26%.

Compound `O=C(NC1CCC1)[C@H]1S[C@@H](n2cnc3c(NCc4cccc(I)c4)nc(Cl)nc32)[C@H](O)[C@@H]1O` has a Ki (Adenosine receptor A2a [3]) of 0.549 µM, a Ki (Adenosine receptor A3) of 0.0182 µM and a Ki (Adenosine receptor A1) of 0.126 µM.

With `O=C(NCc1cccc(C(F)(F)F)c1)[C@H]1S[C@@H](n2cnc3c(NCc4cccc(I)c4)nc(Cl)nc32)[C@H](O)[C@@H]1O` the Ki (Adenosine receptor A3) was 0.354 µM, the inhibition (Adenosine receptor A2a [1]) was 11% and the inhibition [2] was 0%.

`CNc1nc(Cl)nc2c1ncn2[C@@H]1S[C@H](C(=O)N2CCN(c3ccc(F)cc3)CC2)[C@@H](O)[C@H]1O` gave a Ki (Adenosine receptor A3) of 2.7 µM, an inhibition (Adenosine receptor A2a [1]) of 34% and an inhibition [2] of 28%.

`O=C(NC1CC1)[C@H]1S[C@@H](n2cnc3c(NCc4cccc(I)c4)nc(Cl)nc32)[C@H](O)[C@@H]1O` gave a Ki (Adenosine receptor A2a [3]) of 0.326 µM, a Ki (Adenosine receptor A3) of 0.00296 µM and a Ki (Adenosine receptor A1) of 0.092 µM.

In the case of `CCNC(=O)[C@H]1S[C@@H](n2cnc3c(NCc4ccccc4C)nc(Cl)nc32)[C@H](O)[C@@H]1O`, the Ki (Adenosine receptor A2a [3]) is reported as 0.429 µM, the Ki (Adenosine receptor A3) is reported as 0.0025 µM and the Ki (Adenosine receptor A1) is reported as 0.0758 µM.

`O=C(NC1CC1)[C@H]1S[C@@H](n2cnc3c(NC4CC4)nc(Cl)nc32)[C@H](O)[C@@H]1O` showed a Ki (Adenosine receptor A2a [3]) of 0.325 µM, a Ki (Adenosine receptor A3) of 0.00556 µM and a Ki (Adenosine receptor A1) of 0.0046 µM.

From ChEMBL document CHEMBL1148606 (J Med Chem, 2006)
